Assay outcomes as filed in PubChem.
CSC inhib: blocks cancer stem cells. inhibition, % at 7.5 µM. 300,000 compounds, 1.1% hits. cancer stem cell-like cells viability, luminescence; in the data active = inhibition above about 75%; tested in HMLE shEcad cells
Mdm2-MdmX inh: inhibitors of human Mdm2/MdmX interaction. O15151+Q00987. SaOS-2 split-luciferase Mdm2/MdmX complementation, luminescence. inhibition, % at 8 µM. 330,000 compounds, 3% hits;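 active = inhibition of at least 50% at 8 µM in the primary screen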
SKKanGAS inh: SKKanGAS growth inhibition; S. pyogenes SKKanGAS, kanamycin growth, BacTiter-Glo, 6 h; 300,000 compounds, 1.3% hits; inhibition, % at 7.5 µM;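 active = mean replicate score, as percent of positive control median, at least 50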;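 also: strain carries kanamycin resistance gene driven by streptokinase promoter and grows in 40 µg/ml kanamycin; loss of luminescence reflects streptokinase promoter inhibition or plain growth inhibition; 0% = median of DMSO wells and 100% = positive control at its reference dose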
T cruzi repl: T. cruzi replication inhibition. 300,000 compounds, 1.4% hits. inhibition, % (test concentration not listed). T. cruzi beta-gal in NIH3T3, luminescence, 90 h;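 active = mean inhibition across valid replicates above about 55%, limit read from the data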;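 also: signal also drops with host cell toxicity which is not excluded here; 0% = plate median of DMSO wells and 100% = zero luminescence signal; higher percent means less beta-gal luminescence so fewer parasites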
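Test system: β-gal T. cruzi (Tulahuen C4) inside NIH/3T3 cells / Quantity: 5,000 cells/well / Measured by: luminescence from GalScreen with 0.05% NP40, read after 60 min / Medium: DMEM plus 2% FBS / Measure: parasite load inhibition, % / Reagent: Tulahuen C4 trypomastigotes, 5000/well / Schedule: co-culture of at least 90 h after 3 h attachment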
aSyn UTR inh: MLPCN primary screen, SNCA 5' untranslated region; alpha-synuclein 5'UTR reporter, inhibitor activity; inhibition, % (tested at 7.5 µM); 300,000 compounds, 0.82% hits; AID 1813; in the data active = inhibition above about 60%;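 also: H4 neuroglioblastoma cells stably carrying SNCA 5'UTR luciferase fusion; 0% = DMSO wells and 100% = positive control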
Mdm2 MdmX conf: confirmation of human Mdm2/MdmX interaction inhibitors; Mdm2-MdmX binding, luminescent assay; shares compounds with Mdm2-MdmX inh; inhibition, % at 8 µM; 10,000 compounds, 55% hits; in the data active = inhibition above about 40%
Full FLuc ctr: full-length luciferase inhibition in Mdm2/MdmX counter-screen. SaOS-2 full-length luciferase counterscreen, luminescence. inhibition, % at 8 µM. 6,200 compounds, 77% hits. shares compounds with Mdm2-MdmX inh. AID 504607;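 active = mean inhibition at 8 µM reaching about 37%, which flags the compound as non-specific, limit read from the data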;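 also: p53-null SaOS-2 cells with luciferase driven by a doxycycline-inducible promoter; compound on cells about two nights before reading with doxycycline added after day one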
* hit, by the source's call; ? = inconclusive; / = not tested or not shown. Shown are actives, neighbours in structure and some others; about 5.4% of the full set was active somewhere.

SMILES	CSC inhib	Mdm2-MdmX inh	SKKanGAS inh	T cruzi repl	aSyn UTR inh	Mdm2 MdmX conf	Full FLuc ctr
CC(C)Cc1ccc(CN2CCCC(NC(=O)Cn3cnnn3)C2)cc1 (stereo not given)	-2	11	44	?	-18	/	/
O=c1cc(N/N=C/c2ccccc2)[nH]c(=O)[nH]1	14	70*	-4	-3	23	21	/
Cc1ccc(NC(=O)c2ccc([N+](=O)[O-])s2)cc1S(=O)(=O)N1CCOCC1	25	65*	/	/	/	25	/
COCCCNc1nc(N)c([N+](=O)[O-])c(Nc2ccccc2OC)n1	10	61*	4	-4	55	30	/
CC(=O)c1ccc(Sc2nnnn2-c2ccccc2)c([N+](=O)[O-])c1	39	85*	-4	-8	-8	58*	30
Brc1ccc2ncnc(Nc3cccc4ccccc34)c2c1	40	61*	2	-5	-22	41*	53*
Cc1ccc(C(=O)NCc2ccc3c(c2)OCO3)o1	/	14	-2	-5	-20	/	/
COc1ccc(-c2nn(-c3ccccc3)cc2C(=O)NC2CCCCC2C)cc1 (stereo not given)	-10	74*	23	6	-8	29	/
C=C1CCc2c([nH]c3ccc(OCC(C)C)cc23)C1=O	87*	98*	-4	48	-2	32	/
C=CCc1c(C)nc(N)[nH]c1=O	-7	-10	0	-32	4	/	/
Cc1nc(-n2[nH]c3c(c2=O)CCCC3)[nH]c(=O)c1Cc1ccccc1	13	58*	95*	69*	90*	64*	31
COc1ccc2sc(N(CCN(C)C)C(=O)c3cc(Cl)sc3Cl)nc2c1	-13	-9	7	54	-1	/	/
C=CCSc1nnc(NC(=O)C2CC(=O)N(Cc3ccc(C)cc3)C2)s1 (stereo not given)	-14	8	/	/	/	/	/
COc1ccc(/C=N/NC(=O)c2cccnc2)cc1COc1ccc(NC(C)=O)cc1	53	52*	-3	-2	-84	26	/
O=C(CCl)c1ccc2c(c1)CCN2C(=O)C1CCCCC1	24	97*	-7	90*	-10	53*	79*
Cn1cnc(S(=O)(=O)Nc2ccccc2C(=O)NCC2CC2)c1	-10	-2	23	-3	4	/	/
CCCC(=O)Nc1ccc2c(c1)c1ccccc1n2CC	-4	31	4	14	14	/	/
C[C@H]1[C@H](C)CC[C@]2(C(=O)O)CC[C@]3(C)C(=CC[C@@H]4[C@@]5(C)CC[C@H](O)C(C)(C)[C@@H]5CC[C@]43C)[C@H]12	66	78*	107*	3	18	15	/
CC1CCCN(C(=O)CCc2nnc(-c3ccc4c(c3)OCO4)o2)C1 (stereo not given)	6	-4	2	1	-43	/	/
CCN(CC)c1ncnc2ccc(Br)cc12	-12	58*	-12	1	15	52*	38*
O=C(CCC(=O)N1CCOc2ccc(Cl)cc21)NCCCN1CCC(Cc2ccccc2)CC1	13	83*	1	5	23	50*	95*
CCN(CC)c1ccc(-c2nnc(SCC(=O)N(CCOC)c3c(N)n(CC(C)C)c(=O)[nH]c3=O)o2)cc1	1	-13	21	-7	-15	/	/
CS(=O)(=O)c1ccc(C(=O)OCc2nnc(-c3ccc(Cl)cc3)o2)cc1[N+](=O)[O-]	48	96*	1	10	-23	60*	15
CCCCN(CCCC)CCNC(=O)c1cn(CC)c2ccc(S(=O)(=O)N3CCc4ccccc4C3)cc2c1=O	0	72*	3	36	-2	24	/
CCCCN(C(=O)C(C)N1C(=O)c2ccccc2C1=O)c1c(N)n(CC(C)C)c(=O)[nH]c1=O (stereo not given)	/	-2	/	/	/	/	/
O=C(NCCN1CCN(S(=O)(=O)c2ccc([N+](=O)[O-])cc2)CC1)C(=O)Nc1ccccc1	6	71*	-5	28	17	15	/
COc1ccc(CC(=O)NNC(=O)c2ccco2)cc1	-13	-11	-4	-8	0	/	/
CC1=C(C(=O)OCc2ccc3c(c2)OCO3)C(c2ccc(F)cc2)NC(=O)N1 (stereo not given)	55	91*	6	-50	19	92*	49*
CCCCC(=O)NC(c1ccccc1OC)c1ccc2cccnc2c1O (stereo not given)	138*	87*	-2	57*	101*	83*	52*
